Data from ChEMBL document CHEMBL4396880, “Development of Small-Molecules Targeting Receptor Activator of Nuclear Factor-κB Ligand (RANKL)-Receptor Activator of Nuclear Factor-κB (RANK) Protein-Protein Interaction by Structure-Based Virtual Screening and Hit Optimization” (J Med Chem, 2019).
Activity calls are given as the source filed them. No cut-off for these calls is given here. Bridge positions count the residues as written; N and C are the ends. Peptide text beside a SMILES is read from it.

Assays:
[1] = biological target: T1, Tumor necrosis factor ligand superfamily member 11 (Mus musculus, UniProt O35235); test: Binding affinity to mouse N-terminal His6-Trx-tagged RANKL ectodomain (157 to 316 residues) expressed in Escherichia coli BL21 (DE3) by isothermal titration calorimetric assay
T1 sequence (O35235 whole entry): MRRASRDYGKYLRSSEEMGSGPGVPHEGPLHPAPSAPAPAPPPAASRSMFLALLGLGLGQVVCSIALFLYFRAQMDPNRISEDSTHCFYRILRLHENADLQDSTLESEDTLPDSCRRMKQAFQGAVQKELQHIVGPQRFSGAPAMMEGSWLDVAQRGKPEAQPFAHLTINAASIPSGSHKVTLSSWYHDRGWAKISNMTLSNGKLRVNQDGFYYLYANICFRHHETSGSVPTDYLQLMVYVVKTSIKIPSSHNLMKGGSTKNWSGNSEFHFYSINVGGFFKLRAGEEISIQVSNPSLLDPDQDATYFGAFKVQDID

[2] = biological target: T2, Tumor necrosis factor ligand superfamily member 11 (Homo sapiens, UniProt O14788); test: Binding affinity to human RANKL by surface plasmon resonance analysis
T2 sequence (O14788 whole entry): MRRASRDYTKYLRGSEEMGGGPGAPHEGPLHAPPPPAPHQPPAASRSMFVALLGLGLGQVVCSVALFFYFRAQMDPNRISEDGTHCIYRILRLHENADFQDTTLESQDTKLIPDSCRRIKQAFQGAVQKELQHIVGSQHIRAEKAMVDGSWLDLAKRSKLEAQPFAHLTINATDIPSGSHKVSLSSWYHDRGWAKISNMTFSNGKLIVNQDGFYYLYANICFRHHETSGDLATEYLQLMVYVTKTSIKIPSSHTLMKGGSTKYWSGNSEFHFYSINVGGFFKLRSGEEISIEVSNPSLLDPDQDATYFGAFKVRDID

[3] = biological target: T3, Tumor necrosis factor ligand superfamily member 11/11A (Mus musculus) (UniProt O35235+O35305); test: (§1) Inhibition of RANKL-RANK protein-protein interaction in C57/BL6 mouse bone marrow macrophage assessed as suppression of M-CSF/mRANKL-induced osteoclast differentiation by measuring decrease in multinucleated TRAP+ cells at 10 uM supplemented with fresh medium containing compounds every 2 days for 5 to 6 days by TRAP staining-based microscopic analysis relative to control; format: cell-based
Outline: (§2)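 Bone marrow macrophages were exposed to the test compound at the indicated concentrations for 5 days under M-CSF/RANKL stimulation. TRAP-positive multinucleated cells were then counted as the measure of osteoclast formation.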

[4] = biological target: T3, Tumor necrosis factor ligand superfamily member 11/11A (Mus musculus); test: Inhibition of RANKL-RANK protein-protein interaction in C57/BL6 mouse bone marrow macrophage assessed as suppression of M-CSF/mRANKL-induced osteoclastogenesis by measuring reduction in cathepsin K mRNA level measured after 3 days by Trizol-reagent-based qRT-PCR analysis
Outline: (§3)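 BMMs were treated with graded compound concentrations during RANKL-driven osteoclastogenesis. On day 3 of culture, NFATc1, TRAP and cathepsin K transcripts were quantified by real-time PCR.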

[5] = biological target: T3, Tumor necrosis factor ligand superfamily member 11/11A (Mus musculus); test: Inhibition of RANKL-RANK protein-protein interaction in C57/BL6 mouse bone marrow macrophage assessed as suppression of M-CSF/mRANKL-induced osteoclastogenesis by measuring reduction in NFATc1 mRNA level measured after 3 days by Trizol-reagent-based qRT-PCR analysis; outline: as §3
[6] = biological target: T3, Tumor necrosis factor ligand superfamily member 11/11A (Mus musculus); test: Inhibition of RANKL-RANK protein-protein interaction in C57/BL6 mouse bone marrow macrophage assessed as suppression of M-CSF/mRANKL-induced osteoclastogenesis by measuring reduction in TRAP mRNA level measured after 3 days by Trizol-reagent-based qRT-PCR analysis; outline: as §3
[7] = biological target: T4, Tumor necrosis factor ligand superfamily member 11 (Homo sapiens) (UniProt O14788); test: (§4) Inhibition of RANK binding to human RANKL measured after 1 h by surface plasmon resonance analysis
T4 sequence (whole entry): T2 sequence (O14788 whole entry)

[8] = biological target: T2, Tumor necrosis factor ligand superfamily member 11; test: as §4
[9] = system: BMDM; test: Cytotoxicity against M-CSF-stimulated C57/BL6 mouse bone marrow macrophages assessed as reduction in cell viability up to 10 uM measured after 2 days by MTT assay; format: cell-based; details: 48 h
[10] = biological target: T5, Tumor necrosis factor ligand superfamily member 11/11A (Mus musculus, UniProt O35235+O35305); test: as §1, with “cells” for “cells at 10 uM”, “analysis” for “analysis relative to control”; format: cell-based; outline: as §2
T5 sequence (O35235 whole entry): T1 sequence (O35235 whole entry)
T5 sequence (O35305 whole entry): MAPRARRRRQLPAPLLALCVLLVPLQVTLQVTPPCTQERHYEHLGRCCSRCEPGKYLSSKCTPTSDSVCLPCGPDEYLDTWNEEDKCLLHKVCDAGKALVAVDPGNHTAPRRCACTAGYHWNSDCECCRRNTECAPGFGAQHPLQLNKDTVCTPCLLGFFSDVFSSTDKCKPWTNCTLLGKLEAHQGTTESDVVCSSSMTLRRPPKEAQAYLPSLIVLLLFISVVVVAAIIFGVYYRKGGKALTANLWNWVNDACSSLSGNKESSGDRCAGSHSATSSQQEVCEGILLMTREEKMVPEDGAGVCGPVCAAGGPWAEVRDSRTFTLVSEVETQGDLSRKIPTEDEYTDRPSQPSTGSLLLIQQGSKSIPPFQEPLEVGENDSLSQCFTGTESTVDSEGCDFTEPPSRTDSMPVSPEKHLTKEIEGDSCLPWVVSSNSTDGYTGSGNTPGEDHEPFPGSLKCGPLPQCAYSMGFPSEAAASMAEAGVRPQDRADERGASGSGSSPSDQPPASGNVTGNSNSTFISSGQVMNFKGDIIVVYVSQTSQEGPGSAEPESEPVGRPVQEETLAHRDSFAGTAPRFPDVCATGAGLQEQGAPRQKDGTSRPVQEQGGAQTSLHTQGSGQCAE

[11] = biological target: T3, Tumor necrosis factor ligand superfamily member 11/11A (Mus musculus); test: as above; format: cell-based; outline: as §2
[12] = biological target: T3, Tumor necrosis factor ligand superfamily member 11/11A (Mus musculus); test: as §1, with “5” for “10”; format: cell-based; outline: as §2
[13] = biological target: T3, Tumor necrosis factor ligand superfamily member 11/11A (Mus musculus); test: Inhibition of RANKL-RANK protein-protein interaction in C57/BL6 mouse bone marrow macrophage assessed as suppression of M-CSF/mRANKL-induced osteoclastogenesis by measuring reduction in TRAP activity at 5 uM measured after 3 days by colorimetric assay relative to control
Outline: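 BMMs were incubated with the test compound at 5 μM, together with RANKL (50 ng/mL) and M-CSF (20 ng/mL), for 3 days. Osteoclastogenesis was then read out as tartrate-resistant acid phosphatase (TRAP) activity.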

[14] = biological target: T3, Tumor necrosis factor ligand superfamily member 11/11A (Mus musculus); test: as §1, with “nuclei size of F-actin ring formation” for “multinucleated TRAP+ cells”, “5” for “10”, “rhodamine phalloidin/DAPI” for “TRAP”, “analysis” for “analysis relative to control”; format: protein assay
[15] = biological target: T3, Tumor necrosis factor ligand superfamily member 11/11A (Mus musculus); test: as §1, with “5” for “10”, “analysis” for “analysis relative to control”; format: cell-based; outline: as §2
[16] = biological target: T3, Tumor necrosis factor ligand superfamily member 11/11A (Mus musculus); test: as §1, with “nuclei number of F-actin ring formation” for “multinucleated TRAP+ cells”, “5” for “10”, “rhodamine phalloidin/DAPI” for “TRAP”, “analysis” for “analysis relative to control”; format: protein assay
[17] = Cytotoxicity against M-CSF-stimulated C57/BL6 mouse bone marrow macrophages assessed as cell viability at 10 uM measured after 2 days by MTT assay (reference value: 100%); format: cell-based; details: M-CSF-stimulated bone marrow macrophages (BMDM), read-out: Activity
[18] = biological target: T3, Tumor necrosis factor ligand superfamily member 11/11A (Mus musculus); test: Inhibition of RANKL-RANK protein-protein interaction in C57/BL6 mouse bone marrow macrophage assessed as suppression of M-CSF/mRANKL-induced osteoclastogenesis by measuring reduction in cathepsin K mRNA level at 2.5 uM measured after 3 days by Trizol-reagent-based qRT-PCR analysis; outline: as §3
[19] = biological target: T3, Tumor necrosis factor ligand superfamily member 11/11A (Mus musculus); test: Inhibition of RANKL-RANK protein-protein interaction in C57/BL6 mouse bone marrow macrophage assessed as suppression of M-CSF/mRANKL-induced bone resorption at 1 to 5 uM measured after 2 days by toluidine blue staining-based confocal microscopic analysis
[20] = biological target: T3, Tumor necrosis factor ligand superfamily member 11/11A (Mus musculus); test: Inhibition of RANKL-RANK protein-protein interaction in C57/BL6 mouse bone marrow macrophage assessed as suppression of M-CSF/mRANKL-induced osteoclastogenesis by measuring reduction in NFATc1 mRNA level at 2.5 uM measured after 3 days by Trizol-reagent-based qRT-PCR analysis; outline: as §3
[21] = biological target: Tumor necrosis factor (Homo sapiens, UniProt P01375); test: Binding affinity to human TNFalpha by surface plasmon resonance analysis
[22] = biological target: T3, Tumor necrosis factor ligand superfamily member 11/11A (Mus musculus); test: Inhibition of RANKL-RANK protein-protein interaction in C57/BL6 mouse bone marrow macrophage assessed as suppression of M-CSF/mRANKL-induced osteoclastogenesis by measuring reduction in TRAP mRNA level at 2.5 uM measured after 3 days by Trizol-reagent-based qRT-PCR analysis; outline: as §3
[23] = biological target: T3, Tumor necrosis factor ligand superfamily member 11/11A (Mus musculus); test: Inhibition of RANKL-RANK protein-protein interaction in C57/BL6 mouse bone marrow macrophage assessed as suppression of M-CSF/mRANKL-induced osteoclastogenesis by measuring reduction in NFATc1 expression measured after 3 days by Western blot analysis
[24] = biological target: T3, Tumor necrosis factor ligand superfamily member 11/11A (Mus musculus); test: Inhibition of RANKL-RANK protein-protein interaction in C57/BL6 mouse bone marrow macrophage assessed as suppression of M-CSF/mRANKL-induced osteoclastogenesis by measuring reduction in c-fos expression measured after 3 days by Western blot analysis

Sequence of Tumor necrosis factor (P01375 whole entry): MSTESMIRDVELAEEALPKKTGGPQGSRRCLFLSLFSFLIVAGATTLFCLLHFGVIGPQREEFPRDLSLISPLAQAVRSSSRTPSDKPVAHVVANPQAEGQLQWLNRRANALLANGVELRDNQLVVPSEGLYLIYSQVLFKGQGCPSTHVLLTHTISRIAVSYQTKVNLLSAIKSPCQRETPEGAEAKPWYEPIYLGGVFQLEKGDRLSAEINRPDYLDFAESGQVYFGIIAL

| SMILES | Kd [2] [µM] | inhibition [11] | inhibition [13] | inhibition [14] | inhibition [15] [%] | inhibition [16] | viability at 48 h, 10 µM [17] [%] | also measured |
| --- | --- | --- | --- | --- | --- | --- | --- | --- |
| CC[C@H](C)[C@H](NC(=O)[C@H](CC(C)C)NC(=O)[C@H](Cc1ccc(O)cc1)NC(=O)[C@@H]1CSSC[C@H](NC(=O)[C@@H](N)Cc2ccc(O)cc2)C(=O)N[C@@H](CCC(=O)O)C(=O)N[C@@H]([C@@H](C)CC)C(=O)N[C@@H](CCC(=O)O)C(=O)N[C@@H](Cc2ccccc2)C(=O)N1)C(=O)N[C@@H](CCCNC(=N)N)C(=O)O (H-YCEIEFCYLIR-OH; disulfide 2-7) | 284 | – | – | – | – | – | – | Kd [1]: 284 µM |
| N=C(N)NCCC[C@H](NC(=O)[C@H](CCCNC(=N)N)NC(=O)[C@H](Cc1ccc(O)cc1)NC(=O)[C@@H]1CSSC[C@H](NC(=O)[C@@H](N)Cc2ccc(O)cc2)C(=O)N[C@@H](Cc2c[nH]c3ccccc23)C(=O)N[C@@H](CC(N)=O)C(=O)N[C@@H](CO)C(=O)N[C@@H](CC(=O)O)C(=O)N[C@@H](CS)C(=O)N[C@@H](CCC(=O)O)C(=O)N[C@@H](CS)C(=O)N1)C(=O)O (H-YCWNSDCECCYRR-OH; disulfide 2-10) | 17.3 | – | – | – | – | – | – | Kd [1]: 17.3 µM |
| Cc1cccc(C)c1NC(=O)C(Cc1c[nH]c2ccccc12)NC(=O)OCc1ccccc1 (racemic) | 9.8 | Dose-dependent effect | 54.9 to 68.4% | – | – | – | – | inhibition [3]: 93.3%; inhibition [4]: Dose-dependent effect; inhibition [5]: Dose-dependent effect; inhibition [6]: Dose-dependent effect; inhibition [7]: Dose-dependent effect; IC50 [8]: 26.2 µM; Activity [9]: Non-Toxic; IC50 [10]: 6.6 µM; inhibition [12]: 50% |
| Cc1cccc(C)c1NC(=O)C(Cc1c[nH]c2cc(F)ccc12)NC(=O)CCc1ccccc1 (racemic) | 3.5 | Dose-dependent effect | 89.4% | Dose-dependent effect | 100 | Dose-dependent effect | 103 | – |
| Cc1cccc(C)c1NC(=O)C(Cc1c[nH]c2ccccc12)NCCCc1ccccc1 (racemic) | 0.614 | Dose-dependent effect | 92.9% | Dose-dependent effect | 100 | Dose-dependent effect | 110 | inhibition [18]: Active; inhibition [19]: Active; inhibition [20]: Active; Kd [21]: 93.6 µM; inhibition [22]: Active; inhibition [23]: Dose-dependent effect; inhibition [24]: Dose-dependent effect |
| Cc1cccc(C)c1NC(=O)C(Cc1c[nH]c2ccccc12)NC(=O)CCc1ccc(Cl)cc1 (racemic) | 3.1 | Dose-dependent effect | 89% | Dose-dependent effect | 100 | Dose-dependent effect | 102 | – |
| Cc1cccc(C)c1NC(=O)C(Cc1c[nH]c2ccccc12)NC(=O)CCc1ccccc1 (racemic) [listing 1 of 2 here] | 2.7 | – | – | – | – | – | 110 | – |
| Cc1cccc(C)c1NC(=O)C(Cc1c[nH]c2ccccc12)NC(=O)CCc1ccccc1 (racemic) [listing 2 of 2 here] | – | Dose-dependent effect | 90.3% | Dose-dependent effect | 100 | Dose-dependent effect | – | – |
| Cc1cccc(C)c1NC(=O)C(Cc1c[nH]c2ccccc12)NC(=O)CCc1ccccc1 (single isomer, unassigned; (-)) | – | – | Active | – | – | – | – | – |
